Data as given in ChEMBL document CHEMBL2331355, “Synthesis, structure activity relationship and mode of action of 3-substitutedphenyl-1-(2,2,8,8-tetramethyl-3,4,9,10-tetrahydro-2H,8H-pyrano[2,3-f]chromen-6-yl)-propenones as novel anticancer agents in human leukaemia HL-60 cells” (Eur J Med Chem, 2013).
Calls of active or inactive are those of the source. The calls are words filed in the database; no cut-off is given here.

Tests used:
HL-60 [1] = assay: Growth inhibition of human HL60 cells at 30 uM after 48 hrs by MTT assay; assay type: functional, cell-based
Procedure, shortened: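 Single-concentration MTT screen at 50 µM over 48 h in 96-well plates. Compounds giving >50% inhibition were rescreened at 30 µM. OD read at 570 nm, reference 620 nm. Result expressed as % growth inhibition versus untreated control. Mitomycin C, adriamycin or 5-fluorouracil used as positive controls. Mean ± SD of three independent experiments.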

HL-60 [2] = assay: Cell cycle arrest in human HL60 cells assessed as G2/M phase cells at 10 uM after 24 hrs by PI staining-based flow cytometric analysis (reference value: 3%); assay type: functional
HL-60 [3] = assay: Induction of apoptosis in human HL60 cells assessed as apoptotic bodies at 20 uM after 24 hrs by Hoechst 33258 staining; assay type: functional, cell-based
Procedure, shortened: (§1)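 HL-60 cells (1 × 10⁶/2 ml) treated 24 h at 15 and 20 µM, pelleted at 300 g and washed. Stained with Hoechst 33258, then examined under an inverted fluorescence microscope (10×, UV excitation) for nuclear condensation, blebbing and apoptotic bodies.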

HL-60 [4] = assay: Induction of apoptosis in human HL60 cells assessed as DNA fragmentation at 20 uM after 24 hrs by SDS-PAGE analysis; assay type: functional, cell-based; details: in the assay text read “agarose gel electrophoresis” for “SDS-PAGE analysis”
Procedure, shortened: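 HL-60 cells (2 × 10⁶/3 ml/well) treated at 20 µM for 24 h. Lysed, then digested with RNase (400 µg/ml, 37 °C, 90 min) and proteinase K (200 µg/ml, 50 °C, 1 h). DNA extracted with phenol/chloroform/isoamyl alcohol and alcohol-precipitated. Run on 1.8% agarose gel at 70 V for 1 h, stained with ethidium bromide, and scored for laddering.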

HL-60 [5] = assay: Induction of apoptosis in human HL60 cells assessed as nuclear condensation after 24 hrs by Hoechst 33258 staining; assay type: functional, cell-based; procedure, shortened: as §1
PC-3 = assay: Cytotoxicity against human PC3 cells after 48 hrs by MTT assay; assay type: functional, cell-based; details: PC-3, 48 h
Procedure, shortened: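 MTT assay in 96-well plates, 48 h exposure across 1–100 µM. OD read at 570 nm against a 620 nm reference. Untreated control OD taken as 100% viability. IC50 derived from the concentration–response curves. Mean ± SD, n = 8 wells, from three independent experiments.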

HL-60 [6] = assay: Cell cycle arrest in human HL60 cells assessed as G2/M phase cells at 5 uM after 24 hrs by PI staining-based flow cytometric analysis (reference value: 3%); assay type: functional
HL-60 [7] = assay: Induction of apoptosis in human HL60 cells at 10 uM after 24 hrs by PI-staining based flow cytometric analysis (reference value: 0.7 %); assay type: functional
HL-60 [8] = assay: Cell cycle arrest in human HL60 cells assessed as G2/M phase cells at 20 uM after 24 hrs by PI staining-based flow cytometric analysis (reference value: 3%); assay type: functional

In the case of `CC1(C)CCc2cc(C(=O)/C=C/c3ccc([N+](=O)[O-])cc3)c3c(c2O1)CCC(C)(C)O3`, the “growth inhibition (GI)” value (HL-60 [1]) is reported as “Active”, the Activity (HL-60 [2]) is reported as 4% and the Activity (HL-60 [3]) is reported as “Active”. For the same compound, the Activity (HL-60 [4]) was “Active”, the Activity (HL-60 [5]) was “Dose-dependent effect” and the IC50 (PC-3) was 26 µM. The Activity (HL-60 [6]) was 9%, the Activity (HL-60 [7]) was 14% and the Activity (HL-60 [8]) was 4%.
For `CC1(C)CCc2cc(C(=O)/C=C/c3cccc([N+](=O)[O-])c3)c3c(c2O1)CCC(C)(C)O3`, the “growth inhibition (GI)” value (HL-60 [1]) was “Active”, the Activity (HL-60 [2]) was 4% and the Activity (HL-60 [3]) was “Active”. For the same compound, the Activity (HL-60 [4]) was “Active”, the Activity (HL-60 [5]) was “Dose-dependent effect” and the IC50 (PC-3) was 8 µM. The Activity (HL-60 [6]) was 6%, the Activity (HL-60 [7]) was 13% and the Activity (HL-60 [8]) was 3%.
